PubChem BioAssay AID651654 (Broad Institute, 2012)
Values joined by “and” are separate entries in the source; they are usually repeats but may differ in a detail not shown here. Identical values can stand only once. About 740 (0.21%) of roughly 360,000 compounds were called active.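 How the source made its calls: active means mean lysis activity across replicates of at least 80%, whatever share of replicates individually reach that level; inactive means mean lysis activity below 80%.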 Many of the other results were omitted from the sample, so actives are more common in it than they were. The source holds several records for some structures; these can differ, active in one and inactive in another.

Experiment: Cryptococcus neoformans cell lysis inducers, primary screen, AK release luminescence, single concentration (AID 651654)
Conditions: C. neoformans lysis, adenylate kinase release luminescence, 4 h; at 15 µM; stronger effect = higher value
In short: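 Assay system: log-phase C. neoformans yeast / Quantity: yeast cell density of 5 × 10^6 cells/mL / Medium: fresh YPD growth medium / Compound: single dose / Timing: static 4 h at 37 °C with compound, 1 h detection / Measured by: adenylate kinase release luminescence / Read-out: lysis from increased AK signal / Benchmarks: Clomiphene as positive lysis control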

Row | Compound | lysis activity
1 | C[C@H](CO)N1C[C@H](C)[C@H](CN(C)C(=O)Oc2ccc3ccccc3c2)OCc2cnnn2CCCC1=O | -8.92% (inactive)
2 | COc1cccc(C(c2nnnn2-c2ccc3c(c2)OCCO3)N2CCC3(CC2)C(=O)NCN3c2ccccc2)c1OC (stereo not given) | -24.5% (inactive)
3 | C[C@H]1CN([C@@H](C)CO)C(=O)CCCn2nncc2CO[C@H]1CN(C)C(=O)Oc1ccccc1 | -2.79% (inactive) and -0.658% (inactive) and 0.85% (inactive)
4 | O=C(Cc1ccccc1)N1CCCCN2[C@H](C1)[C@H](c1ccc(C#CC3(O)CCCC3)cc1)[C@@H]2CO | -1.31% (inactive)
5 | C[C@H]1CN([C@@H](C)CO)C(=O)CCCn2nncc2CO[C@H]1CN(C)C(=O)Oc1cccc2ccccc12 | 5.65% (inactive) and 82.4% (active) and -0.095% (inactive)
